The source made the active and inactive calls. The calls are words filed in the database; no cut-off is given here.
Columns and labels:
[1] = molecular target: T1, Urotensin-2 receptor (Homo sapiens) (UniProt Q9UKP6); assay: (§1) Activity against human urotensin-2 receptor expressed in NIH3T3 cells; type: cell-based
T1 sequence (whole entry): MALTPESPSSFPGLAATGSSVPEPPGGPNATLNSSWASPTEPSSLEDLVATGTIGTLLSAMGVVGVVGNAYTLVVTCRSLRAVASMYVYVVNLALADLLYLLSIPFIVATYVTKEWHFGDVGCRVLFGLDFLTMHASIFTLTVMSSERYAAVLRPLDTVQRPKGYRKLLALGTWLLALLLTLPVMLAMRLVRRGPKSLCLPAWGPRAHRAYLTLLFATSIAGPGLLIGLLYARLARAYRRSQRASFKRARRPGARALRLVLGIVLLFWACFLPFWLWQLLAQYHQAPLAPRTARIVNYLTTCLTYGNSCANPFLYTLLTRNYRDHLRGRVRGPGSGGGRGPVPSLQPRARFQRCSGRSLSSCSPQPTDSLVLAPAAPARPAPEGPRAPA
Outline: (§2)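 R-SAT functional agonist assay. NIH-3T3 cells grown to 80% confluence in DMEM with 10% bovine calf serum, then transfected for 18 h with human UII receptor plus β-galactosidase marker. Cells frozen, thawed and plated in DMEM with 0.4% calf serum and 30% UltraCulture onto compound. Five-day incubation in 5% CO2, then reporter read at 420 nm. Eight doses in triplicate; pEC50 averaged over 2-6 determinations; efficacy normalized to UII as 100%.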

Urotensin-2 receptor = molecular target: T2, Urotensin-2 receptor (Homo sapiens, UniProt Q9UKP6); assay: as §1; type: cell-based; outline: as §2
T2 sequence (Q9UKP6 whole entry): T1 sequence (whole entry)

Compound | Efficacy [1] | EC50 (Urotensin-2 receptor) | Log EC50 [1]
CN(C)CCC(NC(=O)NCc1ccccc1)c1ccc(Cl)cc1 (configuration not stated) | 179% | 2000 nM | 
CO[C@@H](C(=O)N[C@@H](CCN(C)C)c1ccc(Cl)cc1)c1ccccc1 | 165% | 871 nM | 
COc1ccc(NC(=O)NC(CCN(C)C)c2ccc(Cl)cc2)cc1 (configuration not stated) | 195% | 2000 nM | 
CN(C)CCC(OC(=O)c1ccc(C(F)(F)F)cc1)c1ccc(Cl)cc1 (configuration not stated) | 47% | 1740 nM | 
CCc1ccccc1C(=O)OC(CCN(C)C)c1ccc(Cl)cc1 (configuration not stated) | 128% |  | 
CN(C)CCC(OC(=O)NCc1ccccc1)c1ccc(Cl)cc1 (configuration not stated) | 180% |  | 
CN(C)CCC(NS(=O)(=O)c1ccc2ccccc2c1)c1ccc(Cl)cc1 (configuration not stated) |  |  | inactive
CN(C)CCC(OC(=O)c1ccc(-c2ccccc2)cc1)c1ccc(Cl)cc1 (configuration not stated) | 53% |  | 
CN(C)CCC(OC(=O)c1ccc2ccccc2c1)c1ccc(Cl)cc1 (configuration not stated) | 49% |  | 
CN(C)CCC(NC(=O)c1ccc(-c2ccccc2)cc1)c1ccc(Cl)cc1 (configuration not stated) | 116% |  | 
Cc1cc(Br)ccc1C(=O)OC(CCN(C)C)c1ccc(Cl)cc1 (configuration not stated) | 95% |  | 
CN(C)CCC(OC(=O)Nc1ccc2ccccc2c1)c1ccc(Cl)cc1 (configuration not stated) | 89% | 525 nM | 
COc1cccc(NC(=O)NC(CCN(C)C)c2ccc(Cl)cc2)c1 (configuration not stated) | 146% |  | 
COc1ccc(C(=O)OC(CCN(C)C)c2ccc(Cl)cc2)cc1 (configuration not stated) | 84% | 2190 nM | 
CN(C)CCC(OC(=O)c1cccc2ccccc12)c1ccc(Cl)cc1 (configuration not stated) | 95% |  | 
Cc1ccccc1NC(=O)OC(CCN(C)C)c1ccc(Cl)cc1 (configuration not stated) | 176% |  | 
Cc1ccc(C(=O)OC(CCN(C)C)c2ccc(Cl)cc2)cc1 (configuration not stated) | 56% |  | 
Cc1cccc(C(=O)NC(CCN(C)C)c2ccc(Cl)cc2)c1C (configuration not stated) | 159% |  | 
Cc1ccc(S(=O)(=O)NC(CCN(C)C)c2ccc(Cl)cc2)cc1 (configuration not stated) | 74% |  | 

Compound | Efficacy [1] | EC50 (Urotensin-2 receptor) | Log EC50 [1]
CN(C)CC[C@@H](NC(=O)c1ccc(-c2ccccc2)cc1)c1ccc(Cl)cc1 | 96% | 1450 nM | 
Cc1ccc(C(=O)NC(CCN(C)C)c2ccc(Cl)cc2)c(C)c1 (configuration not stated) | 147% |  | 
Cc1c(Cl)cccc1C(=O)OC(CCN(C)C)c1ccc(Cl)cc1 (configuration not stated) | 118% |  | 
CN(C)CCC(NC(=O)c1ccc(C(F)(F)F)cc1)c1ccc(Cl)cc1 (configuration not stated) | 115% | 77.6 nM | 
COc1cccc(C(=O)OC(CCN(C)C)c2ccc(Cl)cc2)c1C (configuration not stated) | 88% | 1950 nM | 
CN(C)CCC(OC(=O)Nc1ccc(C(F)(F)F)cc1)c1ccc(Cl)cc1 (configuration not stated) | 94% | 251 nM | 
CN(C)CCC(NC(=O)Nc1ccc(C(C)(C)C)cc1)c1ccc(Cl)cc1 (configuration not stated) | 103% | 275 nM | 
Cc1ccsc1C(=O)OC(CCN(C)C)c1ccc(Cl)cc1 (configuration not stated) | 119% |  | 
CN(C)CC[C@H](NC(=O)c1ccc2ccccc2c1)c1ccc(Cl)cc1 | 109% | 407 nM | 
CN(C)CCC(NC(=O)Nc1ccc(-c2ccccc2)cc1)c1ccc(Cl)cc1 (configuration not stated) | 91% | 145 nM | 
COc1ccc(C(=O)NC(CCN(C)C)c2ccc(Cl)cc2)cc1 (configuration not stated) | 162% |  | 
Cc1ccccc1C(=O)NC(CCN(C)C)c1ccc(Cl)cc1 (configuration not stated) | 175% |  | 
CCc1ccccc1C(=O)N[C@@H](CCN(C)C)c1ccc(Cl)cc1 | 140% | 1020 nM | 
CN(C)CCC(OC(=O)Nc1ccc(C(C)(C)C)cc1)c1ccc(Cl)cc1 (configuration not stated) | 105% | 1820 nM | 
Cc1cccc(Cl)c1C(=O)NC(CCN(C)C)c1ccc(Cl)cc1 (configuration not stated) | 105% |  | 
Cc1cc(C)c(C(=O)NC(CCN(C)C)c2ccc(Cl)cc2)cc1C (configuration not stated) | 159% |  | 
Cc1cccc(C(=O)OC(CCN(C)C)c2ccc(Cl)cc2)c1C (configuration not stated) | 91% | 1150 nM | 
CN(C)CCC(NC(=O)Cc1ccccc1)c1ccc(Cl)cc1 (configuration not stated) | 155% |  | 
Cc1ccccc1NC(=O)NC(CCN(C)C)c1ccc(Cl)cc1 (configuration not stated) | 175% |  | 

More lines, now with the values ahead:

Efficacy [1] | EC50 (Urotensin-2 receptor) | Log EC50 [1] | Compound
136% |  |  | COc1cccc(NC(=O)OC(CCN(C)C)c2ccc(Cl)cc2)c1 (configuration not stated)
58% | 269 nM |  | CN(C)CCC(OC(=O)Nc1ccc(-c2ccccc2)cc1)c1ccc(Cl)cc1 (configuration not stated)
112% | 5010 nM |  | CO[C@@H](C(=O)N[C@H](CCN(C)C)c1ccc(Cl)cc1)c1ccccc1
89% |  |  | CN(C)CCC(NC(=O)c1ccc(Oc2ccccc2)cc1)c1ccc(Cl)cc1 (configuration not stated)
104% | 1510 nM |  | CN(C)CCC(OC(=O)c1cn(C)c2ccccc12)c1ccc(Cl)cc1 (configuration not stated)
146% | 135 nM |  | Cc1cc2c(cc1C)C(=O)OC(CCN(C)C)(c1ccc(Cl)cc1)C2 (configuration not stated)
 |  | inactive | CN(C)CCC(NS(=O)(=O)c1ccc(-c2ccccc2)cc1)c1ccc(Cl)cc1 (configuration not stated)
126% |  |  | Cc1ccccc1C(=O)OC(CCN(C)C)c1ccc(Cl)cc1 (configuration not stated)
108% | 110 nM |  | CN(C)CCC(NC(=O)Nc1ccc(Oc2ccccc2)cc1)c1ccc(Cl)cc1 (configuration not stated)
 |  | inactive | COc1ccccc1COC(CCN(C)C)c1ccc(Cl)cc1 (configuration not stated)
86% |  |  | Cc1ccc(C)c(C(=O)OC(CCN(C)C)c2ccc(Cl)cc2)c1 (configuration not stated)
107% | 191 nM |  | CN(C)CCC(OC(=O)Nc1ccc(Oc2ccccc2)cc1)c1ccc(Cl)cc1 (configuration not stated)
150% |  |  | CN(C)CCC(NC(=O)c1ccc(N(C)C)cc1)c1ccc(Cl)cc1 (configuration not stated)
106% | 288 nM |  | CN(C)CCC(NC(=O)Nc1ccc2ccccc2c1)c1ccc(Cl)cc1 (configuration not stated)
116% | 32.4 nM |  | CN(C)CC[C@H](NC(=O)c1ccc(-c2ccccc2)cc1)c1ccc(Cl)cc1
142% |  |  | Cc1c(Cl)cccc1C(=O)NC(CCN(C)C)c1ccc(Cl)cc1 (configuration not stated)
164% |  |  | Cc1ccc(C)c(C(=O)NC(CCN(C)C)c2ccc(Cl)cc2)c1 (configuration not stated)
73% | 1380 nM |  | CN(C)CCC(OC(=O)c1cc2ccccc2n1C)c1ccc(Cl)cc1 (configuration not stated)
154% |  |  | CN(C)CCC(NC(=O)c1ccc2c(c1)OCO2)c1ccc(Cl)cc1 (configuration not stated)
105% | 117 nM |  | CN(C)CCC(NC(=O)Nc1ccc(C(F)(F)F)cc1)c1ccc(Cl)cc1 (configuration not stated)
60% |  |  | Cc1cc(C)c(C(=O)OC(CCN(C)C)c2ccc(Cl)cc2)cc1C (configuration not stated)
179% |  |  | COc1cccc(C(=O)NC(CCN(C)C)c2ccc(Cl)cc2)c1C (configuration not stated)
133% | 1120 nM |  | CN(C)CCC1(c2ccc(Cl)cc2)Cc2ccccc2C(=O)O1 (configuration not stated)
 |  | inactive | Cc1ccc(COC(CCN(C)C)c2ccc(Cl)cc2)cc1 (configuration not stated)
158% |  |  | CN(C)CCC(NC(=O)c1ccccc1)c1ccc(Cl)cc1 (configuration not stated)
170% | 1660 nM |  | COc1ccc(NC(=O)OC(CCN(C)C)c2ccc(Cl)cc2)cc1 (configuration not stated)

Reference: ChEMBL document CHEMBL1146083, “Novel potent and efficacious nonpeptidic urotensin II receptor agonists” (J Med Chem, 2006)
